In brackets after ≈: the same amount, converted by molar mass. Activity calls are given as the source filed them. No cut-off for these calls is given here.
What was measured:
[1] = tested on: rhinovirus B14; test: Antiviral activity against Human rhinovirus 14 assessed as reduction in virus yield after 24 to 36 hrs by agar plaque assay; type: functional; conditions: Rhinovirus B; read-out: ID50 (the source's name)
Outline: (§1)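 Virus-yield reduction: infected monolayers given serial dilutions of compound, incubated 24–36 h at 33 °C, 3% CO₂ until cytopathic effect in controls was almost total. Monolayers then frozen and thawed; virus in supernatant titrated by plaque assay (50% plaque reduction in Hep-2 cells). ID₅₀ is the concentration inhibiting plaque formation by 50%, from dose–response curves by linear regression.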

[2] = Cytotoxicity against human HeLa cells after 24 to 72 hrs by MTT assay; type: cell-based; conditions: read-out: CD50 (the source's name)
Outline: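 HeLa (Ohio strain) monolayers in DMEM with 1% non-essential amino acids, penicillin/streptomycin and 10% FCS at 37 °C, 5% CO₂, exposed to various compound concentrations. Morphology (rounding, shrinking, detachment) was checked by light microscopy at 24, 48 and 72 h, and viability read by MTT colorimetry. CD₅₀ is the concentration reducing control absorbance by 50%.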

[3] = tested on: rhinovirus A39; test: Antiviral activity against Human rhinovirus 39 assessed as reduction in virus yield after 24 to 36 hrs by agar plaque assay; type: functional; conditions: Rhinovirus A; read-out: ID50 (the source's name); outline: as §1
[4] = Protective index, ratio of CD50 for human HeLa cells to ID50 for Human rhinovirus 14
Outline: (§2)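 PI = CD₅₀/ID₅₀. For CD₅₀, HeLa (Ohio strain) monolayers in DMEM with 10% fetal calf serum were exposed to a range of compound concentrations at 37 °C, 5% CO₂. Morphology was checked by light microscopy at 24, 48 and 72 h. Viability read by MTT; CD₅₀ = concentration reducing control absorbance by 50%. ID₅₀ came from the plaque-reduction virus-yield assay.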

[5] = Protective index, ratio of CD50 for human HeLa cells to ID50 for Human rhinovirus 39; outline: as §2
[6] = tested on: rhinovirus B14; test: Antiviral activity against Human rhinovirus 14 assessed as reduction in virus yield at 5 ug/ml added 4 to 5 hrs after infection by agar plaque assay; type: functional, organism-based
Outline: (§3)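 HRV14 (group A, ATCC; working stocks prepared as cellular lysates in DMEM with 2% heat-inactivated FCS). Compound was added to cells at different times, from h −1 to several hours post infection, and incubated 24–36 h at 33 °C, 3% CO₂ until cytopathic effect in controls was almost total. Monolayers were then freeze-thawed and supernatant virus titrated by plaque assay.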

[7] = tested on: rhinovirus B14; test: Antiviral activity against Human rhinovirus 14 assessed as reduction in virus yield at 5 ug/ml added within 3 hrs after infection by agar plaque assay; type: functional, organism-based; outline: as §3
[8] = tested on: rhinovirus B14; test: Reversible antiviral activity against Human rhinovirus 14 assessed as reduction in virus yield by agar plaque assay; type: functional, organism-based

Question: With CC(=O)c1ccc(OCCCOCCc2cc(C)no2)cc1 as the compound, how does the IC50 [1] read?
Answer: 25 µg/mL (≈ 82.4 µM)

Question: What about the CC50 [2] of the same compound?
Answer: 50 µg/mL (≈ 165 µM)

Question: And the IC50 [3]?
Answer: 6 µg/mL (≈ 19.8 µM)

Question: And the PI [4]?
Answer: 2

Question: What about the PI [5] of the same compound?
Answer: 8

Question: Which IC50 [1] does the source give for Cc1cc(OCCCOc2ccc3c(c2)OCO3)on1 here?
Answer: 25 µg/mL (≈ 90.2 µM)

Question: What about the CC50 [2] of the same compound?
Answer: 50 µg/mL (≈ 180 µM)

Question: What about the IC50 [3] of the same compound?
Answer: 12 µg/mL (≈ 43.3 µM)

Question: And the PI [4]?
Answer: 2

Question: And the PI [5]?
Answer: 4

Question: Which results are given for CCOC(=O)c1ccc(OCCC2CCN(c3ccc(C)nn3)CC2)cc1 [PIRODAVIR]?
Answer: IC50 [1]: 0.012 µg/mL (≈ 0.0325 µM); CC50 [2]: 3.1 µg/mL (≈ 8.39 µM); Activity [6]: inactive; IC50 [3]: 0.006 µg/mL (≈ 0.0162 µM); Activity [7]: Active; PI [4]: 258; PI [5]: 516

Question: For CC(=O)c1ccc(OCCCOc2ccc3c(c2)OCO3)cc1, which IC50 [1] is on record?
Answer: 25 µg/mL (≈ 79.5 µM)

Question: What about the CC50 [2] of the same compound?
Answer: 25 µg/mL (≈ 79.5 µM)

Question: What about the IC50 [3] of the same compound?
Answer: 25 µg/mL (≈ 79.5 µM)

Question: And the PI [4]?
Answer: 1

Question: And the PI [5]?
Answer: 1

Question: With CCOC(=O)c1ccc(OCCCOCCc2cc(C)no2)cc1 as the compound, how does the IC50 [1] read?
Answer: 0.07 µg/mL (≈ 0.21 µM)

Question: And the CC50 [2]?
Answer: 50 µg/mL (≈ 150 µM)

Question: And the IC50 [3]?
Answer: 0.07 µg/mL (≈ 0.21 µM)

Question: What about the PI [4] of the same compound?
Answer: 714

Question: And the PI [5]?
Answer: 714

Question: For Cc1cc(CCOCCCOc2ccc3c(c2)OCO3)on1, which IC50 [1] is on record?
Answer: 50 µg/mL (≈ 164 µM)

Question: What about the CC50 [2] of the same compound?
Answer: 50 µg/mL (≈ 164 µM)

Question: And the IC50 [3]?
Answer: 50 µg/mL (≈ 164 µM)

Question: And the PI [4]?
Answer: 1

Question: What about the PI [5] of the same compound?
Answer: 1

Question: Which IC50 [1] does the source give for CC(=O)c1ccc(OCCCOCc2ccc3c(c2)OCO3)cc1 here?
Answer: 6 µg/mL (≈ 18.3 µM)

Question: And the CC50 [2]?
Answer: 50 µg/mL (≈ 152 µM)

Question: What about the IC50 [3] of the same compound?
Answer: 6 µg/mL (≈ 18.3 µM)

Question: What about the PI [4] of the same compound?
Answer: 8

Question: What about the PI [5] of the same compound?
Answer: 8

Question: What does the source list for CCOc1nc2ccc(OCCCOc3ccc4c(c3)OCO4)cc2o1?
Answer: IC50 [1]: 25 µg/mL (≈ 70 µM); CC50 [2]: 200 µg/mL (≈ 560 µM); IC50 [3]: 12 µg/mL (≈ 33.6 µM); PI [4]: 8; PI [5]: 16

Question: With CCOc1nc2ccc(OCCCOc3ccc(C(C)=O)cc3)cc2o1 as the compound, how does the IC50 [1] read?
Answer: 0.5 µg/mL (≈ 1.41 µM)

Question: And the CC50 [2]?
Answer: 200 µg/mL (≈ 563 µM)

Question: And the Activity [6]?
Answer: inactive

Question: And the Activity [8]?
Answer: Active

Question: What about the IC50 [3] of the same compound?
Answer: 0.1 µg/mL (≈ 0.281 µM)

Question: What about the Activity [7] of the same compound?
Answer: Active

Question: What about the PI [4] of the same compound?
Answer: 400

Question: And the PI [5]?
Answer: 2000

Question: Which IC50 [1] does the source give for Fc1ccc(OCCCOc2ccc3c(c2)OCO3)cc1 here?
Answer: 25 µg/mL (≈ 86.1 µM)

Question: What about the CC50 [2] of the same compound?
Answer: 25 µg/mL (≈ 86.1 µM)

Question: And the IC50 [3]?
Answer: 25 µg/mL (≈ 86.1 µM)

Question: What about the PI [4] of the same compound?
Answer: 1

Question: What about the PI [5] of the same compound?
Answer: 1

Question: Which IC50 [1] does the source give for CCOc1nc2ccc(OCCCOc3ccc(C#N)cc3)cc2o1 here?
Answer: 25 µg/mL (≈ 73.9 µM)

Question: And the CC50 [2]?
Answer: 50 µg/mL (≈ 148 µM)

Question: What about the IC50 [3] of the same compound?
Answer: 1.5 µg/mL (≈ 4.43 µM)

Question: And the PI [4]?
Answer: 2

Question: What about the PI [5] of the same compound?
Answer: 33

Reference: ChEMBL document CHEMBL3352302, “Synthesis of new compounds with promising antiviral properties against group A and B Human Rhinoviruses” (Bioorg Med Chem, 2014)
